According to article PMC5766731 (Clinical Pharmacokinetics, 2017):

Tests used:
[1] = Part III safety assessment; assay type: in vivo, human
Procedure, shortened: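 Safety monitored under ICH-GCP in each part (single 10–300 mg; alternate-day 100–300 mg; 150 mg fasted/fed crossover). Assessments: adverse events coded with MedDRA version 18.0, clinical examinations, frequent vital signs, 12-lead ECGs, clinical laboratory tests, and continuous ECG for 24 h post-dose in parts I and II. Post-dose vs baseline compared by paired two-sided t test, α = 0.05.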

[2] = Part II urinary recovery of ZYAN1; assay type: in vivo, human; conditions: urine
Procedure, shortened: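 Urine collected pre-dose and over 0–12, 12–24, 24–36 and 36–48 h: after the single dose (10–300 mg, part I) or after each alternate-day dose on Days 1, 3 and 5 (part II). Total volume recorded; 5 mL aliquots stored at –80 ± 10 °C. Acetonitrile precipitation and LC-MS/MS with analog internal standard, urine calibration 2–5000 ng/mL, LLOQ 2 ng/mL. Amount and percentage of dose recovered calculated.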

O=C(O)CNC(=O)c1c(O)c2ccccc2n(OCC2CC2)c1=O [ZYAN1]
Adverse events (Test) ([1]; Food and sex effect 150 mg panel): Palpitation, cellulitis, back pain, musculoskeletal pain, head discomfort, headache (2), folliculitis, cellulitis | total AEs reported ([1]; part III crossover, 150 mg): 11 | Amount recovered [mean ± SD] ([2]; 100 mg, Day 1): 50.13 ± 14.99 mg | Percentage recovered [mean ± SD] ([2]; 100 mg, Day 1): 50.132 ± 14.998% | Amount recovered [mean ± SD] ([2]; 100 mg, Day 3): 41.00 ± 11.07 mg | Percentage recovered [mean ± SD] ([2]; 100 mg, Day 3): 41.001 ± 11.071% | Amount recovered [mean ± SD] ([2]; 100 mg, Day 5): 50.14 ± 12.16 mg | Percentage recovered [mean ± SD] ([2]; 100 mg, Day 5): 50.137 ± 12.160% | Amount recovered [mean ± SD] ([2]; 150 mg, Day 1): 52.77 ± 6.85 mg | Percentage recovered [mean ± SD] ([2]; 150 mg, Day 1): 35.178 ± 4.566% | Amount recovered [mean ± SD] ([2]; 150 mg, Day 3): 54.64 ± 13.35 mg | Percentage recovered [mean ± SD] ([2]; 150 mg, Day 3): 36.427 ± 8.900% | Amount recovered [mean ± SD] ([2]; 150 mg, Day 5): 44.23 ± 8.18 mg | Percentage recovered [mean ± SD] ([2]; 150 mg, Day 5): 29.488 ± 5.453% | Amount recovered [mean ± SD] ([2]; 200 mg, Day 1): 64.95 ± 25.50 mg | Percentage recovered [mean ± SD] ([2]; 200 mg, Day 1): 32.474 ± 12.749% | Amount recovered [mean ± SD] ([2]; 200 mg, Day 3): 66.09 ± 8.74 mg | Percentage recovered [mean ± SD] ([2]; 200 mg, Day 3): 33.044 ± 4.371% | Amount recovered [mean ± SD] ([2]; 200 mg, Day 5): 75.76 ± 12.76 mg | Percentage recovered [mean ± SD] ([2]; 200 mg, Day 5): 37.880 ± 6.381% | Amount recovered [mean ± SD] ([2]; 300 mg, Day 1): 82.97 ± 35.69 mg | Percentage recovered [mean ± SD] ([2]; 300 mg, Day 1): 27.656 ± 11.899% | Amount recovered [mean ± SD] ([2]; 300 mg, Day 3): 92.22 ± 41.92 mg | Percentage recovered [mean ± SD] ([2]; 300 mg, Day 3): 30.741 ± 13.972% | Amount recovered [mean ± SD] ([2]; 300 mg, Day 5): 99.15 ± 34.40 mg | Percentage recovered [mean ± SD] ([2]; 300 mg, Day 5): 33.050 ± 11.466%
